From ChEMBL document CHEMBL1649159, “A redox basis for metronidazole resistance in Helicobacter pylori” (Antimicrob Agents Chemother, 2009) come the findings set out here.

Values after ≈ are worked out from the molar mass of the structure shown.

A short description of series [1]: Drug activation in metronidazole-resistant Helicobacter pylori HER 126 V4 lysate.
Series [2] in a line: Drug activation in metronidazole-susceptible Helicobacter pylori 10593/2 lysate.
The nature of series [3]: Drug activation in metronidazole-resistant Helicobacter pylori 10593a/2 lysate.
Series [4] can be described thus: Drug activation in metronidazole-susceptible Helicobacter pylori HER 126 V1 lysate.
Series [5] in a line: Drug activation in metronidazole-susceptible Helicobacter pylori CAS 015 J0 lysate.
Series [6] in a line: Drug activation in metronidazole-resistant Helicobacter pylori CAS 015 J56 lysate harboring rdxA L132stop and frxA L39stop mutant genes. The series is classed as organism-based.
Series [7] is described as follows: Drug activation in metronidazole-resistant Helicobacter pylori RIG 117 J56 lysate.
A short description of series [8]: Drug activation in metronidazole-susceptible Helicobacter pylori RIG 117 J0 lysate.
Series [9] has as its system Helicobacter pylori. Description: Prodrug activation in compound-resistant Helicobacter pylori 10593a/2 lysate harboring rdxA C177stop mutant gene assessed as compound reduction under oxygenated aerobic condition per mg of protein. Put shortly:
(§1)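 Lysates of H. pylori strains grown at 37°C, either aerobically (5% CO2 in air) or microaerobically (5% CO2, 5% O2, 90% N2), with Mtr and NADH as substrates for reduction activity. Some lysate samples were argon-treated to displace oxygen. Protein content was measured by bicinchoninic acid microtiter assay.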

Series [10] has as its system Helicobacter pylori. Description: Prodrug activation in compound-resistant Helicobacter pylori CAS 015 J56 lysate harboring rdxA L132stop and frxA L39stop mutant genes assessed as compound reduction under oxygenated microaerobic condition per mg of protein. The procedure, abridged:
as §1

Series [11] deals with Helicobacter pylori. Description: Prodrug activation in Helicobacter pylori 10593/2 lysate assessed as compound reduction under argonized aerobic condition per mg of protein. The procedure, abridged:
(§2)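 Metronidazole reduction was measured in lysate suspensions with Mtr and NADH as substrates. Cells were grown at 37°C either aerobically (5% CO2 in air) or microaerobically (5% CO2, 5% O2, 90% N2). Lysate samples were either argon-treated to displace oxygen or left untreated. Rates were expressed per mg protein, with protein determined by the bicinchoninic acid method.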

The subject of series [12] is Helicobacter pylori. Description: Prodrug activation in Helicobacter pylori 10593/2 lysate assessed as compound reduction under argonized microaerobic condition per mg of protein. Put shortly: as §2
The subject of series [13] is Helicobacter pylori. Description: Antimicrobial activity against compound-resistant Helicobacter pylori RIG 117 J56 harboring rdxA R16C and frxA A40stop mutant genes by Etest. It counts as functional. Put shortly:
(§3)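 Metronidazole susceptibility by Etest, repeated in triplicate, on clinical matched-pair isolates collected after failed metronidazole treatment. Strains were grown at 37°C either microaerobically (5% CO2, 5% O2, 90% N2) or aerobically (5% CO2 in air). Isolates were called resistant above a threshold of 8 µg ml–1.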

Series [14] concerns Helicobacter pylori. Put plainly: Prodrug activation in Helicobacter pylori HER 126 V1 lysate assessed as compound reduction under argonized microaerobic condition per mg of protein. The procedure, abridged: as §1
Series [15] concerns Helicobacter pylori. Put plainly: Antimicrobial activity against compound-resistant Helicobacter pylori CAS 015 J56 harboring rdxA L132stop and frxA L39stop mutant genes by Etest. It counts as functional. Put shortly:
as §3

Series [16] concerns Helicobacter pylori. Put plainly: Prodrug activation in Helicobacter pylori RIG 117 J0 lysate assessed as compound reduction under oxygenated microaerobic condition per mg of protein. The procedure, abridged:
as §1

In series [17] the test system is Helicobacter pylori. Put plainly: Prodrug activation in Helicobacter pylori 10593a/2 lysate harboring rdxA C177stop mutant gene assessed as compound reduction under oxygenated microaerobic condition per mg of protein. The procedure, abridged: as §1
The test system of series [18] is Helicobacter pylori. Put plainly: Antimicrobial activity against Helicobacter pylori RIG 117 J0 by Etest. The series is classed as functional. Put shortly: (§4)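 Etest MIC determination, repeated in triplicate. Strains were grown at 37°C, either aerobically (5% CO2 in air) or microaerobically (5% CO2, 5% O2, 90% N2). Strains were classed as susceptible or resistant using a resistance threshold of 8 µg ml–1, following clinical practice.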

Series [19] has as its system Helicobacter pylori. Description: Prodrug activation in compound-resistant Helicobacter pylori CAS 015 J56 lysate harboring rdxA L132stop and frxA L39stop mutant genes assessed as compound reduction under oxygenated aerobic condition per mg of protein. Put shortly: as §1
For series [20], the system named is Helicobacter pylori. Description: Prodrug activation in Helicobacter pylori CAS 015 J0 lysate assessed as compound reduction under argonized aerobic condition per mg of protein. The procedure, abridged:
as §2

The test system of series [21] is Helicobacter pylori. Description: Antimicrobial activity against Helicobacter pylori HER 126 V1 by Etest. The series is classed as functional. Put shortly:
as §3

The test system of series [22] is Helicobacter pylori. Description: Prodrug activation in Helicobacter pylori HER 126 V1 lysate assessed as compound reduction under argonized aerobic condition per mg of protein. Put shortly:
as §2

Series [23] deals with Helicobacter pylori. Description: Prodrug activation in Helicobacter pylori RIG 117 J0 lysate assessed as compound reduction under argonized aerobic condition per mg of protein. The following applies: in vivo. The procedure, abridged: as §2
The subject of series [24] is Helicobacter pylori. Put plainly: Prodrug activation in Helicobacter pylori 10593/2 lysate assessed as compound reduction under oxygenated aerobic condition per mg of protein. The procedure, abridged:
as §1

Series [25] has as its system Helicobacter pylori. Put plainly: Prodrug activation in compound-resistant Helicobacter pylori HER 126 V4 lysate assessed as compound reduction under argonized microaerobic condition per mg of protein. The procedure, abridged: as §1
Series [26] deals with Helicobacter pylori. Put plainly: Prodrug activation in Helicobacter pylori CAS 015 J0 lysate assessed as compound reduction under oxygenated microaerobic condition per mg of protein. Put shortly: as §1
Series [27] relates to Helicobacter pylori. Description: Prodrug activation in Helicobacter pylori CAS 015 J0 lysate assessed as compound reduction under argonized microaerobic condition per mg of protein. Put shortly: as §2
Series [28] has as its system Helicobacter pylori. Put plainly: Antimicrobial activity against Helicobacter pylori CAS 015 J0 by Etest. It counts as functional. The procedure, abridged:
as §4

In series [29] the test system is Helicobacter pylori. Put plainly: Prodrug activation in Helicobacter pylori CAS 015 J0 lysate assessed as compound reduction under oxygenated aerobic condition per mg of protein. The procedure, abridged: as §1
Series [30] concerns Helicobacter pylori. Put plainly: Antimicrobial activity against Helicobacter pylori 10593/2 by Etest. The series is classed as functional. Put shortly: as §3
In series [31] the test system is Helicobacter pylori. Description: Antimicrobial activity against compound-resistant Helicobacter pylori 10593a/2 harboring rdxA C177stop mutant gene by Etest. It counts as functional. Put shortly:
as §3

Series [32] has as its system Helicobacter pylori. Put plainly: Prodrug activation in Helicobacter pylori HER 126 V1 lysate assessed as compound reduction under oxygenated aerobic condition per mg of protein. The following applies: in vivo. The procedure, abridged:
as §2

In series [33] the test system is Helicobacter pylori. Description: Prodrug activation in Helicobacter pylori HER 126 V1 lysate assessed as compound reduction under oxygenated microaerobic condition per mg of protein. The settings on record: in vivo. Put shortly:
as §2

The test system of series [34] is Helicobacter pylori. Description: Prodrug activation in Helicobacter pylori 10593/2 lysate assessed as compound reduction under oxygenated microaerobic condition per mg of protein. The procedure, abridged:
as §1

In series [35] the test system is Helicobacter pylori. Description: Prodrug activation in Helicobacter pylori RIG 117 J0 lysate assessed as compound reduction under argonized microaerobic condition per mg of protein. The procedure, abridged:
as §2

Series [36] has as its system Helicobacter pylori. Description: Prodrug activation in Helicobacter pylori RIG 117 J0 lysate assessed as compound reduction under oxygenated aerobic condition per mg of protein. The following applies: in vivo. Put shortly: as §2
For series [37], the system named is Helicobacter pylori. Put plainly: Prodrug activation in compound-resistant Helicobacter pylori 10593a/2 lysate harboring rdxA C177stop mutant gene assessed as compound reduction under argonized microaerobic condition per mg of protein. The procedure, abridged: as §1
The test system of series [38] is Helicobacter pylori. Put plainly: Prodrug activation in compound-resistant Helicobacter pylori RIG 117 J56 lysate harboring rdxA R16C and frxA A40stop mutant genes assessed as compound reduction under oxygenated microaerobic condition per mg of protein. It counts as organism-based. The following applies: in vivo. The procedure, abridged:
as §1

The subject of series [39] is Helicobacter pylori. Put plainly: Prodrug activation in compound-resistant Helicobacter pylori HER 126 V4 lysate assessed as compound reduction under oxygenated microaerobic condition per mg of protein. The following applies: in vivo. Put shortly:
as §1

In series [40] the test system is Helicobacter pylori. Description: Antimicrobial activity against compound-resistant Helicobacter pylori HER 126 V4 by Etest. It counts as functional. The procedure, abridged:
as §3

For orientation: Km means the substrate concentration at which the rate is half of its maximum. As for `Cc1cc2nc3c(=O)[nH]c(=O)nc-3n(C[C@H](O)[C@H](O)[C@H](O)COP(=O)(O)OP(=O)(O)OC[C@H]3O[C@@H](n4cnc5c(N)ncnc54)[C@H](O)[C@@H]3O)c2cc1C` [FLAVIN ADENIN DINUCLEOTIDE], the Km in series [1] was found to be 17 µM; in series [2], 2100 nM; in series [3], 5 µM; in [4], 6 µM; in series [5] it was 2.4 µM; in series [6], 24 µM. For the same compound, the Michaelis constant (Km) is 11 µM in series [7] and 95 µM in series [8].

As a reminder, the MIC is the least concentration at which growth counts as inhibited. Higher therefore signals a less susceptible organism. In the case of `Cc1ncc([N+](=O)[O-])n1CCO` [METRONIDAZOLE], the Activity in series [9] came to 10 nmol/min; in series [10] it was 9 nmol/min; in [11], 36 nmol/min; in series [12], 32 nmol/min; in [14] it was 20 nmol/min; in series [16], 19 nmol/min. The Activity in [17] turned out to be 9 nmol/min; in series [19] it was 13 nmol/min; in series [20] it was 31 nmol/min; in series [22], 25 nmol/min; in [23], 33 nmol/min; in [24] it was 16 nmol/min. Moreover, the Activity was 11 nmol/min in series [25]; 15 nmol/min in series [26]; 29 nmol/min in [27]; 18 nmol/min in series [29]; 22 nmol/min in [32]; 18 nmol/min in [33]. The Activity in series [34] was found to be 14 nmol/min; in series [35] it was 32 nmol/min; in series [36], 27 nmol/min; in [37], 13 nmol/min; in series [38] it was 13 nmol/min; in series [39] it was 10 nmol/min. The MIC in series [13] came out at 32 µg/mL (≈ 187 µM); in [15], 32 µg/mL (≈ 187 µM); in [18], 4 µg/mL (≈ 23.4 µM); in series [21], 2 µg/mL (≈ 11.7 µM); in series [28] it was 4 µg/mL (≈ 23.4 µM); in [30], 2 µg/mL (≈ 11.7 µM). The MIC in series [31] and in [40] was 64 µg/mL (≈ 374 µM) throughout.

As for `NC(=O)N/N=C/c1ccc([N+](=O)[O-])o1` [NITROFURAZONE], the Michaelis-Menten constant (Km) in [1] amounted to 6.8 µM; in series [2], 2800 nM; in series [3], 6 µM; in [4], 13.1 µM; in series [5], 8.8 µM; in [6], 3.3 µM. In addition, the Michaelis-Menten constant (Km) in series [7] worked out at 8.5 µM; in [8], 8.1 µM.
